# Published values from different studies.
# Each line is one published result; the experiments were not run side by side.
# Target: Ankyrin repeat and protein kinase domain-containing protein 1 (ANKK1, Homo sapiens, UniProt Q8NFD2)
# Sequence (Q8NFD2 1-765, as in one of the studies): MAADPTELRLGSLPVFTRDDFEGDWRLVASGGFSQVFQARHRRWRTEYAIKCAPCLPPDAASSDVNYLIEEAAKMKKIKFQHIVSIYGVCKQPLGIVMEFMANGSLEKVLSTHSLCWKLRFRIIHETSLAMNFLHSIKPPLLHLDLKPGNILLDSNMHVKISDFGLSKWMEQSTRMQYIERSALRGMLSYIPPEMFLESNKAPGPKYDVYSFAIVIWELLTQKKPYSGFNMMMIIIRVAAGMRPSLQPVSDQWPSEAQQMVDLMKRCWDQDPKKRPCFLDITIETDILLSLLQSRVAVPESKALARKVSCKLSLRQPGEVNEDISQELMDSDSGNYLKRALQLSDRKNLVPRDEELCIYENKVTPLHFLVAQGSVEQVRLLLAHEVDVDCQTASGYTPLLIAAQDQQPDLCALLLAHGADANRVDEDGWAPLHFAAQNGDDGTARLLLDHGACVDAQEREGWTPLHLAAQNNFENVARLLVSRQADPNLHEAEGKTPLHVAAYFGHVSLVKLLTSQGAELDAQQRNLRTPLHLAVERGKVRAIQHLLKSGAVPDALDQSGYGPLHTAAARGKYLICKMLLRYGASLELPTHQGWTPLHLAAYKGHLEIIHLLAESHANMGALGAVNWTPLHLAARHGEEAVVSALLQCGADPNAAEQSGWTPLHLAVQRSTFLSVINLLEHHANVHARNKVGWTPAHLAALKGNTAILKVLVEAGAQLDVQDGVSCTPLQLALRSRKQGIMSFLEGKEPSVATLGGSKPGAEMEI
Compound,effect on,technique,concentration,remaining binding
C[C@@H]1CN(c2cc(-c3n[nH]c4ccc(OC5(C)CC5)cc34)ncn2)C[C@H](C)O1,cell-free assay,competition with immobilised ligand,0.1 µM,79%
O=C(c1ccc(Nc2nccc(-c3cc4ccccc4s3)n2)cc1)N1CCC(N2CCCC2)CC1,binding,competition with immobilised ligand,1 µM,71%
COc1cnc(Nc2cccc(S(N)(=O)=O)c2)nc1N1CCN(c2ccccc2)C(=O)C1,binding,competition with immobilised ligand,1 µM,82%
O=C(NCCCN1CCOCC1)c1ccc(Nc2ncc(Cl)c(-c3ccc(Cl)s3)n2)cc1,binding,competition with immobilised ligand,1 µM,77%
CCC(=O)N[C@@H]1CC[C@H](C(=O)N(C)c2ccc(-c3nc4ccccc4o3)cc2)C1,cell-free assay,competition with immobilised ligand,1 µM,100%
N[C@@H]1CCN(c2nccc(-c3cnn4ncccc34)n2)C1,binding,,1 µM,100%
N#Cc1ccc(Nc2ccc3[nH]c(=O)[nH]c3c2)c(Cl)c1,cell-free assay,competition with immobilised ligand,1 µM,100%
Nc1ncc2c(n1)-c1c([nH]c3ccc(C#CC4CC4)cc13)CCCC2,binding,competition with immobilised ligand,1 µM,85%
CNC(=O)[C@@H]1CC[C@@H](n2c(-c3ccc4cnccc4c3)nc3ccc(C(=O)NCc4cccc(C(N)=O)c4)cc32)C1,binding,competition with immobilised ligand,1 µM,100%
O=C(c1ccc(Nc2ncc(Cl)c(-c3ccc(Cl)s3)n2)cc1)N1CCC(N2CCCC2)CC1,binding,competition with immobilised ligand,1 µM,61%
c1ccc(N2CCN(Cc3nc4ccccc4[nH]3)CC2)nc1,binding,competition with immobilised ligand,1 µM,100%
FC(F)(F)Oc1cccc(-c2cnc3ccc(-c4ccncc4)nn23)c1,cell-free assay,competition with immobilised ligand,5 µM,70%
C=CC(=O)N1CCC(C(=O)NCC(=O)N2CCN(c3nc(-c4cnc(N)nc4C(F)F)nc(N4CCOCC4)n3)CC2)CC1,binding,competition with immobilised ligand,1 µM,100%
CN(C)c1ncc(F)c(-c2cnn3ncccc23)n1,binding,,1 µM,69%
CC1=C(C#N)C(c2ccc3c(c2)c(NC(=O)c2ccccc2C)nn3C)C(C#N)=C(C)N1,cell-free assay,competition with immobilised ligand,1 µM,92%
C[C@@H]1CCN(c2nccc(-c3cnn4ncccc34)n2)C1,binding,,1 µM,81%
O=C(NCC1CCOCC1)c1n[nH]cc1NC(=O)c1c(F)cccc1F,binding,competition with immobilised ligand,1 µM,66%
Cc1cnn2ncc(-c3ccnc(N(C)C)n3)c2c1,binding,,1 µM,100%
C[C@@]1(Cc2ccc(C#N)cc2)C(=O)N(c2cc(Cl)cc(Cl)c2)c2ncc(C(=O)NC3(c4nc(C5CCC5)no4)CC3)n21,cell-free assay,competition with immobilised ligand,1 µM,100%
F[C@@H]1CCN(c2nccc(-c3cnn4ncccc34)n2)C1,binding,,1 µM,100%
C[C@@H](c1ccc(-n2cnc3c(N)ncnc32)cc1)N1CCc2nn(C)c(Cc3ccccc3)c2C1=O,binding,competition with immobilised ligand,0.1 µM,85%
